Measurements reported in paper PMC5060091 (ChemMedChem, 2016).
Values after ≈ are worked out from the molar mass of the structure shown. Values joined by “and” are separate entries in the source; they are usually repeats but may differ in a detail not shown here. Equal values may be shown once. Read-outs that look alike come from different tables or passages of the source.

How the values were obtained:
[1] = system: Aspergillus flavus ATCC MYA-3631; test: MIC, broth dilution, strain K; type: cell-based; conditions: for MIC: Aspergillus flavus
[2] = system: Aspergillus terreus ATCC MYA-3633; test: MIC, broth dilution, strain M; type: cell-based; conditions: for MIC: Aspergillus terreus
[3] = system: Candida albicans ATCC 10231; conditions: strain A; azoles; previously reported; cited from earlier work
[4] = system: C. albicans ATCC 64124; conditions: strain B; azoles; previously reported; cited from earlier work
[5] = system: C. albicans ATCC MYA-2876(S); conditions: strain C; azoles; previously reported; cited from earlier work
[6] = system: C. albicans ATCC 90819(R); conditions: strain D; azoles; previously reported; cited from earlier work
[7] = system: C. albicans ATCC MYA-2310(S); conditions: strain E; azoles; previously reported; cited from earlier work
[8] = system: C. albicans ATCC MYA-1237(R); conditions: strain F; azoles; previously reported; cited from earlier work
[9] = system: C. albicans ATCC MYA-1003(R); conditions: strain G; azoles; previously reported; cited from earlier work
[10] = system: Aspergillus nidulans ATCC 38163; conditions: strain L; previously reported; cited from earlier work
[11] = system: Candida albicans ATCC 10231; test: MIC, broth dilution, strain A; type: cell-based; conditions: for MIC: Candida albicans
How it was run: (§1)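 Broth dilution MIC assay on the Candida panel: C. albicans strains A–G, C. glabrata (H), C. krusei (I) and C. parapsilosis (J). Test compounds were delivered in DMSO, with DMSO kept below 1% in the assay. The MIC is reported in µg/mL, with µM in parentheses. Reference antifungals (a polyene and four azoles) were run alongside.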

[12] = system: C. albicans ATCC 64124; test: MIC, broth dilution, strain B; type: cell-based, Candida albicans; conditions: for MIC: Candida albicans
How it was run: as §1

[13] = system: C. albicans ATCC MYA-2876(S); test: MIC, broth dilution, strain C; type: cell-based, Candida albicans; conditions: for MIC: Candida albicans
How it was run: as §1

[14] = system: C. albicans ATCC 90819(R); test: MIC, broth dilution, strain D; type: cell-based, Candida albicans; conditions: for MIC: Candida albicans
How it was run: as §1

[15] = system: C. albicans ATCC MYA-2310(S); test: MIC, broth dilution, strain E; type: cell-based, Candida albicans; conditions: for MIC: Candida albicans
How it was run: as §1

[16] = system: C. albicans ATCC MYA-1237(R); test: MIC, broth dilution, strain F; type: cell-based, Candida albicans; conditions: for MIC: Candida albicans
How it was run: as §1

[17] = system: C. albicans ATCC MYA-1003(R); test: MIC, broth dilution, strain G; type: cell-based, Candida albicans; conditions: for MIC: Candida albicans
How it was run: as §1

[18] = system: Aspergillus nidulans ATCC 38163; test: MIC, broth dilution, strain L; type: cell-based; conditions: for MIC: Aspergillus nidulans
[19] = system: Aspergillus strains (K–M); test: MIC against Aspergillus strains; type: cell-based; conditions: read-out: MIC values against Aspergillus strains
[20] = system: Candida glabrata ATCC 2001; test: MIC, broth dilution, strain H; type: cell-based; conditions: compounds 1–4n and AmB
How it was run: as §1

[21] = system: Candida krusei ATCC 6258; test: MIC, broth dilution, strain I; type: cell-based; conditions: compounds 1–4n and AmB
How it was run: as §1

[22] = system: Candida parapsilosis ATCC 22019; test: MIC, broth dilution, strain J; type: cell-based; conditions: compounds 1–4n and AmB
How it was run: as §1

[23] = system: Candida strains (A–J); test: MIC against panel of Candida strains; type: cell-based
How it was run: as §1

[24] = system: C. albicans ATCC 64124 (strain B); test: Time-kill assay; type: cell-based, Candida albicans
[25] = system: C. albicans ATCC 10231 (strain A); test: ROS induction assay; type: cell-based, Candida albicans; conditions: 1× and 2× MIC, 1-h treatment; H2O2 1 mM
How it was run: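 C. albicans ATCC 10231 cells were incubated 1 h at 37 °C with test compound at 1× or 2× MIC, with no drug (negative control), or with 1 mM H₂O₂ (positive control). DCFH-DA (40 µg/mL) was then added. ROS were detected and imaged by fluorescence microscopy.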

[26] = system: murine red blood cells (mRBCs); conditions: data previously presented; cited from earlier work
[27] = read-out: MIC (MIC-0) in µM (parentheses)
[28] = read-out: MIC (MIC-2) in µM (parentheses)
[29] = strain A, compounds 1–4n and AmB
[30] = strain C, compounds 1–4n and AmB
[31] = strain D, compounds 1–4n and AmB
[32] = strain E, compounds 1–4n and AmB
[33] = strain F, compounds 1–4n and AmB
[34] = strain G, compounds 1–4n and AmB

Compound: CCC(C)n1ncn(-c2ccc(N3CCN(c4ccc(OCC5COC(Cn6cncn6)(c6ccc(Cl)cc6Cl)O5)cc4)CC3)cc2)c1=O (stereo not shown) [ITC, itraconazole]
- MIC ([1]; read-out: MIC (MIC-0)): 0.48 µg/mL
- MIC [1, 27]: 0.68 µM
- MIC ([2]; read-out: MIC (MIC-0)): 0.975 µg/mL
- MIC [2, 27]: 1.38 µM
- MIC (MIC-2) [3]: 0.5 µg/mL (≈ 0.709 µM)
- MIC (MIC-2) in µM (parentheses) [3]: 0.71 µM (≈ 0.501 µg/mL)
- MIC (MIC-2) [4]: > 62.5 µg/mL
- MIC (MIC-2) in µM (parentheses) [4]: > 88.6 µM
- MIC (MIC-2) [5]: 7.8 µg/mL (≈ 11.1 µM)
- MIC (MIC-2) in µM (parentheses) [5]: 11.1 µM (≈ 7.83 µg/mL)
- MIC (MIC-2) [6]: 31.2 µg/mL (≈ 44.2 µM)
- MIC (MIC-2) in µM (parentheses) [6]: 44.2 µM (≈ 31.2 µg/mL)
- MIC (MIC-2) [7]: 31.2 µg/mL (≈ 44.2 µM)
- MIC (MIC-2) in µM (parentheses) [7]: 44.2 µM (≈ 31.2 µg/mL)
- MIC (MIC-2) [8]: 31.2 µg/mL (≈ 44.2 µM)
- MIC (MIC-2) in µM (parentheses) [8]: 44.2 µM (≈ 31.2 µg/mL)
- MIC (MIC-2) [9]: 31.2 µg/mL (≈ 44.2 µM)
- MIC (MIC-2) in µM (parentheses) [9]: 44.2 µM (≈ 31.2 µg/mL)
- MIC (MIC-0) [10]: 0.195 µg/mL (≈ 0.276 µM)
- MIC (MIC-0) in µM (parentheses) [10]: 0.28 µM (≈ 0.198 µg/mL)

Compound: CC[C@@H]([C@H](C)O)n1ncn(-c2ccc(N3CCN(c4ccc(OC[C@@H]5CO[C@@](Cn6cncn6)(c6ccc(F)cc6F)C5)cc4)CC3)cc2)c1=O [POS, posaconazole]
- MIC ([1]; read-out: MIC (MIC-0)): 0.24 µg/mL
- MIC [1, 27]: 0.34 µM
- MIC ([2]; read-out: MIC (MIC-0)): 0.48 µg/mL
- MIC [2, 27]: 0.68 µM
- MIC (MIC-2) [3]: 0.5 µg/mL (≈ 0.713 µM)
- MIC (MIC-2) in µM (parentheses) [3]: 0.71 µM (≈ 0.498 µg/mL)
- MIC (MIC-2) [4]: > 62.5 µg/mL
- MIC (MIC-2) in µM (parentheses) [4]: > 89.3 µM
- MIC (MIC-2) [5]: 7.8 µg/mL (≈ 11.1 µM)
- MIC (MIC-2) in µM (parentheses) [5]: 11.1 µM (≈ 7.78 µg/mL)
- MIC (MIC-2) [6]: 31.2 µg/mL (≈ 44.5 µM)
- MIC (MIC-2) in µM (parentheses) [6]: 44.5 µM (≈ 31.2 µg/mL)
- MIC (MIC-2) [7]: 31.2 µg/mL (≈ 44.5 µM)
- MIC (MIC-2) in µM (parentheses) [7]: 44.5 µM (≈ 31.2 µg/mL)
- MIC (MIC-2) [8]: 15.6 µg/mL (≈ 22.3 µM)
- MIC (MIC-2) in µM (parentheses) [8]: 22.3 µM (≈ 15.6 µg/mL)
- MIC (MIC-2) [9]: 15.6 µg/mL (≈ 22.3 µM)
- MIC (MIC-2) in µM (parentheses) [9]: 22.3 µM (≈ 15.6 µg/mL)
- MIC (MIC-0) [10]: 0.195 µg/mL (≈ 0.278 µM)
- MIC (MIC-0) in µM (parentheses) [10]: 0.28 µM (≈ 0.196 µg/mL)

Compound: C[C@@H](c1ncncc1F)[C@](O)(Cn1cncn1)c1ccc(F)cc1F [VOR, voriconazole]
- MIC ([11]; ATCC10231, read-out: MIC (MIC-2)): 7.8 µg/mL
- MIC ([11]; ATCC10231, read-out: MIC (MIC-2) in µM (parentheses)): 22.3 µM
- MIC ([12]; ATCC64124, read-out: MIC (MIC-2)): > 31.2 µg/mL
- MIC ([12]; ATCC64124, read-out: MIC (MIC-2) in µM (parentheses)): > 89.3 µM
- MIC ([13]; read-out: MIC (MIC-2)): 0.975 µg/mL
- MIC [13, 28]: 2.79 µM
- MIC ([14]; ATCC90819, read-out: MIC (MIC-2)): 1.95 µg/mL
- MIC ([14]; ATCC90819, read-out: MIC (MIC-2) in µM (parentheses)): 5.58 µM
- MIC ([15]; read-out: MIC (MIC-2)): 1.95 µg/mL
- MIC [15, 28]: 5.58 µM
- MIC ([16]; read-out: MIC (MIC-2)): 0.975 µg/mL
- MIC [16, 28]: 2.79 µM
- MIC ([17]; read-out: MIC (MIC-2)): 7.8 µg/mL
- MIC [17, 28]: 22.3 µM
- MIC ([18]; ATCC38163, read-out: MIC (MIC-0)): 0.03 µg/mL
- MIC ([18]; ATCC38163, read-out: MIC (MIC-0) in µM (parentheses)): 0.09 µM
- MIC ([2]; read-out: MIC (MIC-0)): 0.12 µg/mL
- MIC [2, 27]: 0.34 µM
- MIC [19]: 0.03 to 0.24 µg/mL (≈ 0.0859 to 0.687 µM)

Compound: ebsulfur [Compound 2a]
- MIC (MIC-0) [11, 29]: 12.5 µg/mL
- MIC (MIC-0) in µM (parentheses) [11, 29]: 55.0 µM
- MIC (MIC-0) in µM (parentheses) ([12]; strain B, compounds 1–4n and AmB): > 55.0 µM
- MIC (MIC-0) [13, 30]: 12.5 µg/mL
- MIC (MIC-0) in µM (parentheses) [13, 30]: 55.0 µM
- MIC (MIC-0) [14, 31]: 3.13 µg/mL
- MIC (MIC-0) in µM (parentheses) [14, 31]: 13.8 µM
- MIC (MIC-0) [15, 32]: 6.25 µg/mL
- MIC (MIC-0) in µM (parentheses) [15, 32]: 27.5 µM
- MIC (MIC-0) [16, 33]: > 12.5 µg/mL
- MIC (MIC-0) in µM (parentheses) [16, 33]: > 55.0 µM
- MIC (MIC-0) [17, 34]: > 12.5 µg/mL
- MIC (MIC-0) in µM (parentheses) [17, 34]: > 55.0 µM
- MIC (MIC-0) [20]: 6.25 µg/mL
- MIC (MIC-0) in µM (parentheses) [20]: 27.5 µM
- MIC (MIC-0) [21]: 3.13 µg/mL
- MIC (MIC-0) in µM (parentheses) [21]: 13.8 µM
- MIC (MIC-0) [22]: 12.5 µg/mL
- MIC (MIC-0) in µM (parentheses) [22]: 55.0 µM
- MIC (MIC-0) ([1]; strain K, all compounds): 6.25 µg/mL
- MIC (MIC-0) in µM (parentheses) ([1]; strain K, all compounds): 27.5 µM
- MIC (MIC-0) ([18]; strain L, all compounds): 6.25 µg/mL
- MIC (MIC-0) in µM (parentheses) ([18]; strain L, all compounds): 27.5 µM
- MIC (MIC-0) ([2]; strain M, all compounds): 6.25 µg/mL
- MIC (MIC-0) in µM (parentheses) ([2]; strain M, all compounds): 27.5 µM
- MIC values against Candida strains ([23]; strains A, B, C, F, G and J (poorly active)): ≥ 12.5 µg/mL
- MIC values against Candida strains ([23]; strains D, E, H and I (active)): 1.56 to 6.25 µg/mL
- time-kill effect ([24]; 1× MIC (1 12.5, 2a 12.5, 3a 0.39, AmB 3.9 µg/mL)): fungistatic
- time-kill effect ([24]; 2× MIC (1 25, 2a 25, 3a 0.78, AmB 7.8 µg/mL)): fungicidal
- fungicidal concentration ([24]; time-kill curves): 25 µg/mL and 110 µM
- ROS induction (DCFH-DA fluorescence) [25]: highly fluorescent
- concentration until which no significant hemolytic activity was shown [26]: 15.6 µg/mL and 68.6 µM
